The chains are these.
B1: Osa-1-4 twister ribozyme (parent)
chain: CCGCCUAACACUGCCAAUGCCGGUCCCAAGCCCGGAUAAAAGUGGAGGGGGCGG

The data set covers variants of B1. Kind of data set: self-cleavage, relative activity (ratio to wild type); higher = more cleavage; co-transcriptional. The essentials: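 A DNA template for a 54-nucleotide Oryza sativa twister ribozyme was synthesised with 97 % wild-type base and 1 % of each other base at the 48 positions downstream of the cleavage site. It was transcribed in vitro for 2 h at 37 °C, allowing co-transcriptional self-cleavage, then reverse-transcribed with a template-switching oligonucleotide, PCR-amplified and deep-sequenced. Cleavage status was scored from reads with or without upstream sequence. Relative activity is fraction cleaved normalised to wild type.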
With C21A G19U, the self-cleavage was 0.07.
The same measure for C21A G19A: 0.4; for C21A G19C: 0.03.
On to C21G G34U, for which the self-cleavage is 0.89.
The same measure for C21G G34A: 0.3; for C21G G34C: 0.83; for C21A U43A: 0.09.
For C21A U43C, the self-cleavage was found to be 0.11.
Consider C21A U43G, for which the self-cleavage was found to be 0.1.
The same measure for C21U C25G: 0.14.
As for C21U C25A, the self-cleavage was determined as 0.11.
Take C21U C25U: the self-cleavage turned out to be 0.88.
In the case of G22A U43A, the self-cleavage stood at 0.3.
Then G22A U43C, with 0.18.
Then G22A U43G, with 0.1.
For the variant C21U, the self-cleavage is 1.03.
As to C21G, the self-cleavage came to 0.08.
Consider C21U G54U, for which the self-cleavage was found to be 0.93.
The same measure for C21U G54C: 0.89; for C21U G54A: 0.96; for G22A G23U: 0.08.
Then G22A G23A, with 0.12; and G22A G23C, with 0.05.
Turning to G22A G47A, the self-cleavage was 0.13.
The same measure for G22A G47U: 0.12; for G22A G47C: 0.08; for C21A U24G: 0.06.
Then C21A U24C, with 0.06; and C21A U24A, with 0.07; and C21U G34C, with 0.96.
Regarding C21U G34A, the self-cleavage came to 1.05.
Then C21U G34U, with 1.05.
As to C21G G48C, the self-cleavage came to 0.03.
The same measure for C21G G48U: 0.02; for C21G G48A: 0.03; for C21U C9A: 0.55.
Then C21U C9G, with 0.74; and C21U C9U, with 0.92.
In the case of C21U G53C, the self-cleavage worked out at 0.1.
Then C21U G53U, with 0.32; and C21U G53A, with 0.64.
Regarding C21G G30C, the self-cleavage worked out at 0.02.
As to C21G G30A, the self-cleavage is 0.02.
Turning to C21G G30U, the self-cleavage came out at 0.02.
Take C21A U18G: the self-cleavage turned out to be 0.6.
Regarding C21A U18C, the self-cleavage is 0.82.
As for C21A U18A, the self-cleavage was 0.83.
The same measure for C21G C9A: 0.04; for C21G C9U: 0.04.
The same measure for C21G C9G: 0.07; for C21U G47A: 0.19.
Consider C21U G47U, for which the self-cleavage turned out to be 0.23.
The same measure for C21U G47C: 0.12; for C21U G42C: 0.18; for C21U G42U: 0.09.
Then C21U G42A, with 0.51; and C21G C26A, with 0.02.
On to C21G C26U, for which the self-cleavage is 0.06.
The same measure for C21G C26G: 0.05; for C21U G50C: 0.94; for C21U G50U: 1.03.
On to C21U G50A, for which the self-cleavage worked out at 0.97.
For the variant C21A G22A, the self-cleavage was 0.11.
C21A G22C: the self-cleavage came to 0.07.
Then C21A G22U, with 0.1.
Then C21G G42C, with 0.05; and C21G G42A, with 0.05.
Take C21G G42U: the self-cleavage is 0.02.
Regarding C21A C33U, the self-cleavage was found to be 0.07.
Then C21A C33G, with 0.03; and C21A C33A, with 0.09; and G22C G35C, with 0.03.
The same measure for G22C G35U: 0.04; for G22C G35A: 0.03; for G22C G44U: 0.07.
Then G22C G44C, with 0.06; and G22C G44A, with 0.07; and C21A G44A, with 0.38.
Turning to C21A G44C, the self-cleavage amounted to 0.24.
For the variant C21A G44U, the self-cleavage stood at 0.21.
On to C21A G47U, for which the self-cleavage worked out at 0.07.
Then C21A G47A, with 0.07.
Regarding C21A G47C, the self-cleavage amounted to 0.05.
Regarding C21U C27A, the self-cleavage was found to be 0.15.
Consider C21U C27U, for which the self-cleavage came to 0.14.
With C21U C27G, the self-cleavage is 0.09.
As to C21A G50C, the self-cleavage was found to be 0.24.
The same measure for C21A G50U: 0.52; for C21A G50A: 0.85.
The same measure for C21A G51A: 0.31; for C21A G51U: 0.25; for C21A G51C: 0.07.
Then G22C G42A, with 0.03; and G22C G42U, with 0.02.
As to G22C G42C, the self-cleavage came to 0.04.
Then C21G C31U, with 0.05; and C21G C31G, with 0.06.
Then C21G C31A, with 0.02.
The same measure for G22A G44A: 0.94; for G22A G44U: 0.84.
For G22A G44C, the self-cleavage came out at 0.92.
The same measure for G22A G48U: 0.08; for G22A G48A: 0.08; for G22A G48C: 0.09.
Then C21A U12G, with 0.12.
In the case of C21A U12C, the self-cleavage amounted to 0.14.
The same measure for C21A U12A: 0.18.
For G22A G34A, the self-cleavage worked out at 0.14.
Then G22A G34C, with 0.11.
Consider G22A G34U, for which the self-cleavage worked out at 0.21.
Take G22C G34U: the self-cleavage was 0.05.
The same measure for G22C G34C: 0.05; for G22C G34A: 0.05; for C21G C33U: 0.05.
Regarding C21G C33A, the self-cleavage is 0.03.
The same measure for C21G C33G: 0.05; for G22A U12A: 0.35; for G22A U12G: 0.08.
For the variant G22A U12C, the self-cleavage was found to be 0.21.
The same measure for G22A U37G: 1.
For G22A U37A, the self-cleavage came to 1.06.
Then G22A U37C, with 1.01; and C21A G42A, with 0.1.
The same measure for C21A G42U: 0.05.
For C21A G42C, the self-cleavage was 0.07.
The same measure for G22C G30U: 0.02.
G22C G30A: the self-cleavage amounted to 0.03.
Consider G22C G30C, for which the self-cleavage was found to be 0.02.
For C21U U18C, the self-cleavage is 1.03.
The same measure for C21U U18G: 0.78; for C21U U18A: 1; for C21A G53U: 0.11.
Regarding C21A G53C, the self-cleavage is 0.06.
Consider C21A G53A, for which the self-cleavage was determined as 0.19.
Take C21G U18C: the self-cleavage stood at 0.08.
Regarding C21G U18A, the self-cleavage came out at 0.1.
The same measure for C21G U18G: 0.11.
The same measure for C21A G23U: 0.04; for C21A G23C: 0.03; for C21A G23A: 0.07.
Regarding G22A U24A, the self-cleavage was 0.36.
With G22A U24C, the self-cleavage is 0.16.
Consider G22A U24G, for which the self-cleavage is 0.13.
Then G22A G51A, with 0.2; and G22A G51U, with 0.67.
Then G22A G51C, with 0.14.
In the case of C21A G30U, the self-cleavage turned out to be 0.04.
For C21A G30A, the self-cleavage is 0.03.
With C21A G30C, the self-cleavage amounted to 0.04.
With C21A G35A, the self-cleavage came to 0.87.
Take C21A G35U: the self-cleavage is 0.44.
The same measure for C21A G35C: 0.06.
C21U G19U: the self-cleavage worked out at 0.21.
Turning to C21U G19A, the self-cleavage is 0.66.
The same measure for C21U G19C: 0.04; for G22A G45A: 0.15; for G22A G45C: 0.06.
For the variant G22A G45U, the self-cleavage is 0.08.
C21G G13U: the self-cleavage was found to be 0.02.
Then C21G G13A, with 0.02.
Regarding C21G G13C, the self-cleavage was 0.01.
C21U U24G: the self-cleavage worked out at 0.09.
Then C21U U24C, with 0.26.
Turning to C21U U24A, the self-cleavage came to 0.29.
Then C21A C52G, with 0.54.
In the case of C21A C52A, the self-cleavage is 0.31.
For the variant C21A C52U, the self-cleavage stood at 0.86.

Source of the values: the RNAGym collection of RNA variant scans (doi:10.1002/anie.201605470).
